# According to ChEMBL document CHEMBL3259775, “Towards the development of 5-HT₇ ligands combining serotonin-like and arylpiperazine moieties” (Eur J Med Chem, 2014):
# Target: T1, 5-hydroxytryptamine receptor 7 (Homo sapiens, UniProt P34969)
# Test: Displacement of [3H]5-HT from human 5-HT7 receptor expressed in HEK293 cells after 30 mins by microbeta counting analysis
# Assay type: cell-based
# T1 sequence (P34969 whole entry): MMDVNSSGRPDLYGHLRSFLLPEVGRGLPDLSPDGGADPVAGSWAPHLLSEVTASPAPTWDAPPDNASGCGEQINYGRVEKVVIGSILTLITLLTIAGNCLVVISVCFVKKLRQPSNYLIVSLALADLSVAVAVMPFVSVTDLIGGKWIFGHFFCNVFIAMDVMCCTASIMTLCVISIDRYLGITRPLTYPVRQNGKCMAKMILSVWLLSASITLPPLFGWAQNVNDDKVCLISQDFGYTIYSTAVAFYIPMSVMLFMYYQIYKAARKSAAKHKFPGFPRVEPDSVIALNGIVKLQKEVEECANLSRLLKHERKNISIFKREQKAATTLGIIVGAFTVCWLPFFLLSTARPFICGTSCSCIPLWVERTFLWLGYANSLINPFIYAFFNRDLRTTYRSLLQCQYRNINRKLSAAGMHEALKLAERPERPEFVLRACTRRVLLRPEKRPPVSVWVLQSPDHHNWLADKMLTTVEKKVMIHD
row,Ki [µM],Structure (SMILES)
1,0.0901,Oc1cccc(N(CCCN2CCN(c3ccccc3)CC2)c2ccccc2)c1
2,0.0121,O=S(=O)(c1ccccc1)N(CCCN1CCN(c2ccccc2)CC1)c1cccc(O)c1
3,0.04,Oc1cccc(CCCN2CCN(c3ccccc3)CC2)c1
4,0.0925,Oc1cccc(N(CCCN2CCN(c3ccccc3)CC2)Cc2ccccc2)c1
5,0.161,CN(CCN1CCN(c2ccccc2)CC1)c1cccc(O)c1
6,0.191,CCN(CCCCCCN1CCN(c2ccccc2)CC1)c1cccc(O)c1
7,0.012,CN(CCCCCCN1CCN(c2ccccc2)CC1)c1cccc(O)c1
8,0.161,CN(CCCN1CCN(c2ccccc2)CC1)c1cccc(Br)c1
9,0.0031,Oc1cccc(CCCCN2CCN(c3ccccc3)CC2)c1
10,0.0848,Cc1cccc(N(C)CCCN2CCN(c3ccccc3)CC2)c1
11,0.434,CN(CCCN1CCN(c2ccc3ccccc3c2)CC1)c1cccc(O)c1
12,0.112,CN(CCCN1CCN(c2ccccc2)CC1)c1cccc(F)c1
13,0.242,CN(CCCN1CCC(c2ccccc2)(c2ccccc2)CC1)c1cccc(O)c1
14,0.0029,CN(CCCN1CCN(c2cccc3ccccc23)CC1)c1cccc(O)c1
15,0.0167,CN(CCCCCN1CCN(c2ccccc2)CC1)c1cccc(O)c1
16,0.138,Oc1cccc(N(CCCCCCN2CCN(c3ccccc3)CC2)Cc2ccccc2)c1
17,0.179,CN(CCCN1CCN(c2ccccc2)CC1)c1cccc(Cl)c1
18,0.0208,CCCN(CCCN1CCN(c2ccccc2)CC1)c1cccc(O)c1
19,0.0101,Oc1cccc(NCCCN2CCN(c3ccccc3)CC2)c1

# Second part, the compound before the results:
row,Structure (SMILES),Ki [µM]
1,CN(CCN1CCN(c2ccccc2)CC1)c1cccc(NS(C)(=O)=O)c1,0.057
2,Oc1cccc2c1CC(N1CCN(c3ccccc3)CC1)CC2 (racemic),0.0814
3,CN(CCN1CCN(c2ccccc2)CC1)c1cccc([N+](=O)[O-])c1,0.332
4,CCc1[nH]c2ccc(O)cc2c1CCN1CCN(c2cccc3ccccc23)CC1,0.0066
5,CN(CCCCCCN1CCC(c2ccccc2)CC1)c1cccc(O)c1,0.226
6,Oc1cccc(NCCN2CCN(c3ccccc3)CC2)c1,0.252
7,OCc1cccc(NCCCN2CCN(c3ccccc3)CC2)c1,0.109
8,CC(=O)Nc1cccc(N(C)CCCN2CCN(c3ccccc3)CC2)c1,0.161
9,O=Cc1cccc(NCCCN2CCN(c3ccccc3)CC2)c1,0.0132
10,CN(CCCCCCN1CCN(c2cccc3ccccc23)CC1)c1cccc(O)c1,0.0394
11,Cc1[nH]c2ccc(O)cc2c1CCN1CCN(c2cccc3ccccc23)CC1,0.0128
12,NC(=O)c1cccc(NCCCN2CCN(c3ccccc3)CC2)c1,0.0633
13,COC(=O)c1cccc(NCCCN2CCN(c3ccccc3)CC2)c1,0.0779
14,CN(CCCN1CCN(c2ccccc2)CC1)c1cccc(NS(C)(=O)=O)c1,0.0396
15,CN(CCCCCCN1CCN(c2cccc(C(F)(F)F)c2)CC1)c1cccc(O)c1,0.0956
16,CN(CCCN1CCC(N(c2ccccc2)c2ccccc2)CC1)c1cccc(O)c1,0.31

# Target: T1, 5-hydroxytryptamine receptor 7
# Test: Displacement of [3H]5-HT from human 5-HT7 receptor expressed in HEK293 cells at 10^-5 mol/L after 30 mins by microbeta counting analysis
# Assay type: cell-based
# Outline: (§1)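 Membranes incubated 30 min at 25 °C with 5 nmol/L [3H]5-HT in 50 mM Tris-HCl pH 7.4 containing pargyline, CaCl2 and ascorbic acid, with the test compound at a single fixed concentration. Non-specific binding with 100 µM cold 5-HT; separation by filtration; result reported as % displacement.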
row,inhibition [%],Structure (SMILES)
1,42,Oc1cccc(OCCN2CCN(c3ccccc3)CC2)c1
2,85,CN(CCN1CCN(c2ccccc2)CC1)c1cccc(N)c1
3,82,CN(CCN1CCN(Cc2ccccc2)CC1)c1cccc(O)c1
4,74,CN(CCCCCCN1CCN(c2ccnc3cc(Cl)ccc23)CC1)c1cccc(O)c1

row,Structure (SMILES),inhibition [%]
1,Oc1ccc2[nH]cc(CCN3CCN(c4cccc(-c5ccccc5)c4)CC3)c2c1,88

# Target: T1, 5-hydroxytryptamine receptor 7
# Test: Displacement of [3H]5-HT from human 5-HT7 receptor expressed in HEK293 cells at 10^-6 mol/L after 30 mins by microbeta counting analysis
# Assay type: cell-based
# Outline: as §1
row,inhibition [%],Structure (SMILES)
1,21,Oc1cccc(OCCN2CCN(c3ccccc3)CC2)c1
2,40,CN(CCN1CCN(c2ccccc2)CC1)c1cccc(N)c1
3,42,CN(CCN1CCN(Cc2ccccc2)CC1)c1cccc(O)c1
4,28,CN(CCCCCCN1CCN(c2ccnc3cc(Cl)ccc23)CC1)c1cccc(O)c1

row,Structure (SMILES),inhibition [%]
1,Oc1ccc2[nH]cc(CCN3CCN(c4cccc(-c5ccccc5)c4)CC3)c2c1,42

# Target: T1, 5-hydroxytryptamine receptor 7
# Test: Antagonist activity at human 5-HT7 receptor expressed in CHO cells assessed as residual 5-HT-stimulated cAMP accumulation at 1 uM relative to control
row,% serotonin response [%],Structure (SMILES)
1,48,CN(CCN1CCN(c2ccccc2)CC1)c1cccc(NS(C)(=O)=O)c1
2,56,CN(CCCCCCN1CCN(c2ccccc2)CC1)c1cccc(O)c1
3,69,CN(CCCCCN1CCN(c2ccccc2)CC1)c1cccc(O)c1
